Active and inactive are the calls of the source. The rule behind the calls is not given here. Some results are limits rather than exact numbers.

In general, IC50 refers to the concentration needed to halve the response being measured. Usually CC50 stands for the concentration at which the toxic effect on the cells reaches its halfway point. The low end stands for harm at low concentration, the high end for better tolerance by the cells.

Data set [1] is described as follows: Selectivity index, ratio of CC50 for mouse L929 cells to IC50 for Trypanosoma cruzi amastigotes infected in peritoneal macrophages (unknown origin). Conditions: read-out: Ratio CC50/IC50. The data set is classed as toxicity. The gist of the method:
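Ratio of the L929 CC50 (MTT, 48 h) to the intracellular amastigote IC50 (infected peritoneal macrophages, 48 h).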

The subject of data set [2] is Trypanosoma cruzi. The data set is described as follows: Antitrypanosomal activity against Trypanosoma cruzi trypomastigotes measured after 24 hrs by resazurin dye based assay. The format is functional, organism-based. The gist of the method:
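Cell-derived trypomastigotes, 1 × 10^6/well, exposed 24 h at 37 °C; viability by resazurin read at 570 nm; benznidazole as standard; IC50 calculated.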

The subject of data set [3] is Trypanosoma cruzi. The data set is described as follows: Induction of reactive oxygen species generation in Trypanosoma cruzi trypomastigotes at antitrypanosomal IC50 measured after 60 to 120 mins by H2DCFDA dye based fluorescence assay. Conditions: in vitro. The format is organism-based. The gist of the method: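 Trypomastigotes incubated with compound at IC50 for 60 and 120 min, then 20 μM H2DCFDA 15 min at 37 °C; fluorescence ex 485/em 520 nm; 10 mM sodium azide positive control, untreated negative; compound background and DMSO controls.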

For data set [4], the system named is Trypanosoma cruzi. The data set can be described thus: Antitrypanosomal activity against Trypanosoma cruzi amastigotes infected in peritoneal macrophages (unknown origin) measured after 48 hrs by resazurin dye based assay. The data set is classed as functional, organism-based. (In general: Resazurin is reduced to fluorescent resorufin, in cell work by metabolically active cells.)

In data set [5] the test system is Trypanosoma cruzi. The data set can be described thus: Antitrypanosomal activity against Trypanosoma cruzi amastigotes infected in peritoneal macrophages (unknown origin) assessed as elimination of parasite at 100 uM by optical microscopic analysis. The format is functional, organism-based. In a few lines: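 Peritoneal macrophages infected with T. cruzi trypomastigotes (ratio 10:1) and treated at 100 μM. Infected untreated macrophages served as control. Parasite clearance was judged by optical microscopy at 1000× magnification.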

Data set [6] deals with Trypanosoma cruzi. The data set can be described thus: Disruption of plasma membrane integrity in Trypanosoma cruzi trypomastigotes at antitrypanosomal IC50 measured after 120 mins by Sytox green dye based fluorescence assay. The data set is classed as functional, organism-based. The gist of the method: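 Trypomastigotes (2 × 10^6/well) with 1 μM SYTOX Green, compound at IC50, fluorescence followed 120 min at ex 485/em 520 nm; 0.5% Triton X-100 gives maximal permeabilization; compound background and DMSO controls; duplicates, at least two independent assays.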

The nature of data set [7]: Selectivity index, ratio of CC50 for mouse L929 cells to IC50 for Trypanosoma cruzi trypomastigotes. Particulars: read-out: Ratio CC50/IC50. The data set is classed as toxicity. In a few lines:
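Ratio of the mammalian CC50 (L929, MTT, 48 h) to the IC50 against trypomastigotes (resazurin, 24 h).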

Data set [8] has as its system Trypanosoma cruzi. The data set is described as follows: Induction of plasma membrane electric potential depolarization in Trypanosoma cruzi trypomastigotes at antitrypanosomal IC50 measured after 60 mins by DiSBAC2(3) dye based flow cytometry. The format is functional, organism-based. The gist of the method: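 Trypomastigotes (2 × 10^6/well) exposed at IC50 for 60 min at 37 °C, then 0.2 μM DiSBAC2(3) added and read by flow cytometry; gramicidin D 0.5 μg/mL defined 100%, untreated 0%; at least two independent assays in duplicate.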
A general note: Flow cytometry measures light scatter and fluorescence of single cells or particles in a stream.

For data set [9], the system named is Trypanosoma cruzi. The data set can be described thus: Induction of mitochondrial membrane potential depolarization in Trypanosoma cruzi trypomastigotes at antitrypanosomal IC50 measured after 2 hrs by DAPI/Mito tracker red dye based fluorescence microscopic analysis. The format is functional, organism-based. In a few lines:
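Treated trypomastigotes costained with 10 μM DAPI and 1 μM MitoTracker Red CM-H2XROS, 30 min at 37 °C in the dark, then fluorescence microscopy; CCCP positive control, untreated parasites as reference.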

Data set [10] can be described thus: Cytotoxicity against mouse L929 cells measured after 48 hrs by MTT assay. The data set is classed as cell-based. In a few lines: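 NCTC clone L929 cells, 6 × 10^4/well, incubated with compound 48 h at 37 °C; viability by MTT at 570 nm; CC50 taken as 50% cytotoxic concentration; highest concentration 200 μM.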
Data set [11] deals with Trypanosoma cruzi. The data set is described as follows: Induction of mitochondrial membrane potential depolarization in Trypanosoma cruzi trypomastigotes at antitrypanosomal IC50 measured after 2 hrs by JC1 dye based flow cytometry. The data set is classed as functional, organism-based.
The mark [12] stands for this setting: Trypanosoma cruzi, 24 h, read-out: IC50.
The mark [13] stands for this setting: Trypanosoma cruzi, 48 h, read-out: IC50.

With `C=CCCCCCCC#CCCCCCCCCCCC1=C(O)C(=C)OC1=O`, the selectivity ratio was found to be 3.5 in [1] and 200 in data set [7]. Further, the half-inhibitory concentration (IC50) in the data set with Trypanosoma cruzi [2] (setting [12]) stood at 0.4 µM; with Trypanosoma cruzi [4] (setting [13]), 23 µM. In the data set with Trypanosoma cruzi [3], the Activity entry is on record as “Non-Toxic”. For the same molecule, the outcome with Trypanosoma cruzi [5], with Trypanosoma cruzi [8], with Trypanosoma cruzi [9] and in the data set on Trypanosoma cruzi [11] was Active. Also, the result in the data set with Trypanosoma cruzi [6] was inactive. In [10], this molecule displayed a CC50 at 48 h of 80 µM.
Turning to `C=CCCCCCCC#CCCCCCCCCCCC1=C(O)[C@@H](C)OC1=O`, the selectivity ratio in data set [1] was more than 7.2; in data set [7], more than 55.6. Also, the half-maximal inhibitory concentration (IC50) with Trypanosoma cruzi [2] (setting [12]) is 3.6 µM; in the data set with Trypanosoma cruzi [4] (setting [13]), 27.7 µM. Besides, the Activity entry in the data set with Trypanosoma cruzi [3] is recorded as “Non-Toxic”. The outcome in the data set on Trypanosoma cruzi [5], in the data set with Trypanosoma cruzi [8], in the data set on Trypanosoma cruzi [9] and in the data set on Trypanosoma cruzi [11] was Active. Besides, the result in the data set on Trypanosoma cruzi [6] was inactive. The molecule further registered a half-maximal cytotoxic concentration (CC50) at 48 h in [10] of more than 200 µM.
Take `CCCCCCCCCCCCCCCCCCCC[C@@H]1C(=O)O[C@H](C)[C@@H]1O`: the IC50 entry in the data set with Trypanosoma cruzi [2] and in the data set on Trypanosoma cruzi [4] was “Not Active” in each case.
On to `O=C(Cn1ccnc1[N+](=O)[O-])NCc1ccccc1` [BENZNIDAZOLE], for which the IC50 in the data set with Trypanosoma cruzi [2] (setting [12]) worked out at 5.5 µM; in the data set with Trypanosoma cruzi [4] (setting [13]), 18.7 µM.
Turning to `CCCCCCCCC#CCCCCCCCC(=O)O`, the IC50 is 27.6 µM in the data set with Trypanosoma cruzi [2] (setting [12]) and “Not Active” with Trypanosoma cruzi [4]. In data set [7], the selectivity ratio is more than 7.2. In [10], this molecule showed a CC50 at 48 h of more than 200 µM.
Take `CCCCCCCCCCCCCCCCCC(=O)O` [STEARIC ACID]: the 50% inhibitory concentration (IC50) result in the data set on Trypanosoma cruzi [2] and with Trypanosoma cruzi [4] was “Not Active” in each case.
With `C=CCCCCCCC#CCCCCCCCCCC[C@@H]1C(=O)O[C@H](C)[C@@H]1O`, the selectivity ratio is more than 3.4 in data set [1] and more than 25.6 in [7]. The 50% inhibitory concentration (IC50) turned out to be 7.8 µM in the data set on Trypanosoma cruzi [2] (setting [12]) and 58.3 µM in the data set with Trypanosoma cruzi [4] (setting [13]). In data set [10], this molecule displayed a CC50 at 48 h of more than 200 µM.

For the origin of these results see ChEMBL document CHEMBL4316656, “Antitrypanosomal Activity of Acetogenins Isolated from the Seeds of Porcelia macrocarpa Is Associated with Alterations in Both Plasma Membrane Electric Potential and Mitochondrial Membrane Potential” (J Nat Prod, 2019).
